From PubChem BioAssay

Experiment: LAP4-GFP expression modulators in yeast, confirmation, cell-based, cherry picks, flow cytometry, mother/daughter gates (AID 2271);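 also: ratio of sample to DMSO plate mean so 100% equals DMSO level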
Settings: S. cerevisiae LAP4-GFP strain, 3 h, measured here: daughter cell gate response, at 10 µM, stronger effect = higher value, 100 means same as DMSO control
Method in brief: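 System: Alexa 633-stained baker's yeast GFP-fusion strain; quantity: 0.2 OD600 cells; timing: compound exposure 3 h at 30 °C, end-over-end rotation; detection: HT flow cytometry, GFP fluorescence channel; measure: per-gate (all, mother, daughter) GFP response vs DMSO; control set: DMSO-only negative wells, rapamycin 400 ng/mL positive wells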

| SMILES | GFP response relative to DMSO [%] |
| --- | --- |
| O=C(/C=C/c1ccc(F)cc1)NC(=S)NNC(=O)c1cnccn1 | 146 |
| Cc1ccc(/C=C/C(=O)c2ccc(C)cc2)cc1 | 99.3 |
| Cc1nn(Cc2ccc([N+](=O)[O-])cc2)c(=O)n1-c1cccc(Cl)c1 | 97.6 |
| Cn1c(=O)[nH]c(=O)c2c1nc(N1CCCCC1)n2CCOc1ccccc1 | 100 |
| COC(=O)NC1CCC(CC2CCC(NC(=O)OC)CC2)CC1 (stereo not given) | 92.8 |
| COCCNC(=O)c1ccc(Cl)c(Cl)c1 | 101 |
| COc1cc(-c2nc3ccccn3c2NCC2CCCO2)ccc1O (stereo not given) | 95 |
| CC(=O)Nc1ccc(NC(=O)c2nc(S(=O)(=O)Cc3cccc(C)c3)ncc2Cl)cc1 | 97.2 |
| O=C(COc1ccccc1[N+](=O)[O-])Nc1ccc(NC(=O)c2cc3ccccc3o2)cc1 | 92 |
| CCOC(=O)/C(=N\NC(=O)c1ccccc1)c1ccccc1 | 105 |
| COC(=O)c1ccc(N2C(=O)CC(Sc3n[nH]c(C)n3)C2=O)cc1 (stereo not given) | 130 |
| CC(C)C(=O)NC(c1cccs1)c1cc([N+](=O)[O-])c2cccnc2c1O (stereo not given) | 99.1 |
| Cc1ccc(/C=N/Nc2ncc(Cl)cc2Cl)s1 | 202 |
| CCOC(=O)Cc1csc(NC(=O)c2sc3nc4c(C)cc(C)cc4cc3c2N)n1 | 89.5 |
| Cn1cc([N+](=O)[O-])c(C(=O)Nc2nc(-c3ccc(Cl)cc3)cs2)n1 | 97.5 |
| CCCCOC(=O)C1CCC[C@@H](C)N1 (stereo not given in full) | 101 |
| CCN=C(NCC)SC1CC(=O)N(c2cccc(OCC)c2)C1=O (stereo not given) | 99.2 |
| COc1ccc(NC2=C(Cl)C(=O)N(CCc3ccccc3)C2=O)c(OC)c1 | 101 |
| COc1ccccc1-c1noc(CCC(=O)Nc2cccc(C(F)(F)F)c2)n1 | 104 |
| COc1ccc(-c2csc(N(CC(C)C)C(=O)c3ccco3)n2)cc1 | 101 |

| SMILES | GFP response relative to DMSO [%] |
| --- | --- |
| CC(=O)Nc1ccc(-c2csc(NC(=O)c3ccc(C)o3)n2)cc1 | 99.2 |
| CNc1cc(CSC)nc(SCc2ccc(Cl)cc2Cl)n1 | 118 |
| O=C1C(CSCc2ccccc2)NC(=S)N1c1ccccc1 (stereo not given) | 120 |
| COCCn1c(=N)c(C(=O)NCc2ccco2)cc2c(=O)n3ccccc3nc21 | 96 |
| Cc1ccc(-c2csc(NC(=O)c3ccno3)n2)cc1 | 99.1 |
| Cc1cccc(CN2CCSc3sccc3C2=O)c1 | 127 |
| COC(=O)c1ccc(/C=C/C(=O)c2ccc(OC)cc2)cc1 | 108 |
| CCOC(=O)CCS(=O)(=O)c1nc(-c2ccccc2)cc(C(F)(F)F)n1 | 153 |
| CCCN(Cc1nnc(-c2ccccc2Cl)o1)C(=O)c1cc([N+](=O)[O-])cc([N+](=O)[O-])c1 | 96 |
| COc1ccc(-c2[nH]ncc2N=Nc2ccccc2)cc1 | 104 |
| Cc1cccc(Cn2cc(/C=C/[N+](=O)[O-])c3ccccc32)c1 | 107 |
| OC1(c2ccc(F)cc2)CSC(=Nc2cccnc2)N1Cc1ccco1 (stereo not given) | 99.7 |
| COc1cc(/C=C2\N=C(C)OC2=O)cc(Cl)c1OC(C)=O | 115 |
| O=c1c2c(-c3ccc(Cl)cc3)csc2ncn1/N=C/c1cccc([N+](=O)[O-])c1O | 95 |
| O=[N+]([O-])c1cc(O)c2ncccc2c1 | 200 |
| CCc1nnc(NC(=O)c2ccc(S(=O)(=O)N(CC(C)C)CC(C)C)cc2)o1 | 97.5 |
| CCn1c(=O)c(C(=O)NCc2ccc(OC)cc2)c(O)c2ccccc21 | 102 |
| CS(=O)(=O)N1N=C(c2ccco2)CC1c1ccc(Cl)cc1 (stereo not given) | 97.9 |
| CC1(C)CCN2CCC(C)(C)c3c(O)ccc1c32 | 123 |
| O/C=c1\ccc2cccc3nc(C(F)(F)F)nc1c23 | 167 |

Same assay, conditions: S. cerevisiae LAP4-GFP strain, 3 h, measured here: mother cell gate response, at 10 µM, stronger effect = higher value, 100 means same as DMSO control

| SMILES | GFP response relative to DMSO [%] |
| --- | --- |
| O=C(/C=C/c1ccc(F)cc1)NC(=S)NNC(=O)c1cnccn1 | 301 |
| Cc1ccc(/C=C/C(=O)c2ccc(C)cc2)cc1 | 96.5 |
| Cc1nn(Cc2ccc([N+](=O)[O-])cc2)c(=O)n1-c1cccc(Cl)c1 | 96.1 |
| Cn1c(=O)[nH]c(=O)c2c1nc(N1CCCCC1)n2CCOc1ccccc1 | 102 |
| COC(=O)NC1CCC(CC2CCC(NC(=O)OC)CC2)CC1 (stereo not given) | 92.9 |
| COCCNC(=O)c1ccc(Cl)c(Cl)c1 | 96.1 |
| COc1cc(-c2nc3ccccn3c2NCC2CCCO2)ccc1O (stereo not given) | 88.7 |
| CC(=O)Nc1ccc(NC(=O)c2nc(S(=O)(=O)Cc3cccc(C)c3)ncc2Cl)cc1 | 95.2 |
| O=C(COc1ccccc1[N+](=O)[O-])Nc1ccc(NC(=O)c2cc3ccccc3o2)cc1 | 88.9 |
| CCOC(=O)/C(=N\NC(=O)c1ccccc1)c1ccccc1 | 106 |
| COC(=O)c1ccc(N2C(=O)CC(Sc3n[nH]c(C)n3)C2=O)cc1 (stereo not given) | 131 |
| CC(C)C(=O)NC(c1cccs1)c1cc([N+](=O)[O-])c2cccnc2c1O (stereo not given) | 99.4 |
| Cc1ccc(/C=N/Nc2ncc(Cl)cc2Cl)s1 | 317 |
| CCOC(=O)Cc1csc(NC(=O)c2sc3nc4c(C)cc(C)cc4cc3c2N)n1 | 92.1 |
| Cn1cc([N+](=O)[O-])c(C(=O)Nc2nc(-c3ccc(Cl)cc3)cs2)n1 | 102 |
| CCCCOC(=O)C1CCC[C@@H](C)N1 (stereo not given in full) | 99.5 |
| CCN=C(NCC)SC1CC(=O)N(c2cccc(OCC)c2)C1=O (stereo not given) | 98.3 |
| COc1ccc(NC2=C(Cl)C(=O)N(CCc3ccccc3)C2=O)c(OC)c1 | 104 |
| COc1ccccc1-c1noc(CCC(=O)Nc2cccc(C(F)(F)F)c2)n1 | 100 |
| COc1ccc(-c2csc(N(CC(C)C)C(=O)c3ccco3)n2)cc1 | 100 |

| SMILES | GFP response relative to DMSO [%] |
| --- | --- |
| CC(=O)Nc1ccc(-c2csc(NC(=O)c3ccc(C)o3)n2)cc1 | 98.3 |
| CNc1cc(CSC)nc(SCc2ccc(Cl)cc2Cl)n1 | 131 |
| O=C1C(CSCc2ccccc2)NC(=S)N1c1ccccc1 (stereo not given) | 128 |
| COCCn1c(=N)c(C(=O)NCc2ccco2)cc2c(=O)n3ccccc3nc21 | 86.3 |
| Cc1ccc(-c2csc(NC(=O)c3ccno3)n2)cc1 | 106 |
| Cc1cccc(CN2CCSc3sccc3C2=O)c1 | 126 |
| COC(=O)c1ccc(/C=C/C(=O)c2ccc(OC)cc2)cc1 | 111 |
| CCOC(=O)CCS(=O)(=O)c1nc(-c2ccccc2)cc(C(F)(F)F)n1 | 170 |
| CCCN(Cc1nnc(-c2ccccc2Cl)o1)C(=O)c1cc([N+](=O)[O-])cc([N+](=O)[O-])c1 | 98.4 |
| COc1ccc(-c2[nH]ncc2N=Nc2ccccc2)cc1 | 108 |
| Cc1cccc(Cn2cc(/C=C/[N+](=O)[O-])c3ccccc32)c1 | 114 |
| OC1(c2ccc(F)cc2)CSC(=Nc2cccnc2)N1Cc1ccco1 (stereo not given) | 104 |
| COc1cc(/C=C2\N=C(C)OC2=O)cc(Cl)c1OC(C)=O | 118 |
| O=c1c2c(-c3ccc(Cl)cc3)csc2ncn1/N=C/c1cccc([N+](=O)[O-])c1O | 99.5 |
| O=[N+]([O-])c1cc(O)c2ncccc2c1 | 204 |
| CCc1nnc(NC(=O)c2ccc(S(=O)(=O)N(CC(C)C)CC(C)C)cc2)o1 | 97.3 |
| CCn1c(=O)c(C(=O)NCc2ccc(OC)cc2)c(O)c2ccccc21 | 97.4 |
| CS(=O)(=O)N1N=C(c2ccco2)CC1c1ccc(Cl)cc1 (stereo not given) | 94.6 |
| CC1(C)CCN2CCC(C)(C)c3c(O)ccc1c32 | 115 |
| O/C=c1\ccc2cccc3nc(C(F)(F)F)nc1c23 | 178 |
